Bioassay records as filed in PubChem.
rRNA inh HTS: reduced GFP signal of wild-type E. coli, primary screen, bacterial rRNA inhibitor project, GFP/RFP fluorescence, OD600, single point; E. coli WT GFP vs humanized-ribosome RFP mutants, 24 h; stronger effect = lower value; DMSO median 0, no signal -100; GFP signal change (wild-type ribosome), % (concentration not given with the values); 350,000 tested, 1.6% active;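 active = significant combined selectivity score with lowered wild-type GFP, culture density cut under 30%, mutant RFP and density less affected; inactive = any of these conditions unmet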
Cneo AK release: Cryptococcus neoformans cell lysis inducers, primary screen, AK release luminescence, single concentration; C. neoformans lysis, adenylate kinase release luminescence, 4 h; normalised: neutral wells 0, clomiphene wells 100; lysis activity, % at 15 µM; 360,000 tested, 0.2% active; AID 651654, 2012;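 active = mean lysis activity across replicates of at least 80%, whatever share of replicates individually reach that level; inactive = mean lysis activity below 80%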
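Test system: log-phase Cryptococcus neoformans yeast cells. Input: 5 × 10^6 yeast cells/mL. Medium: fresh YPD growth medium. Doses: single dose. Incubation: static 4 h at 37 °C with compound, 1 h detection. Measured by: luminescent adenylate kinase detection reagent. Read-out: signal increase indicating cell lysis. Benchmarks: Clomiphene.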
Env fusion inh: inhibitors of HIV-1 Env-driven cell-cell fusion, primary screen, HeLa-JRFL effector, CEM21 target cells, luciferase. inhibition, % at 12.3 µM. 360,000 tested, 1.1% active. AID 651610, 2012;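 active = mean replicate inhibition score of at least 50 and every replicate individually at or above 50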
ERAP1 inh: human ERAP1 aminopeptidase inhibitors, primary screen, biochemical, single point, plate reader; 340,000 tested, 0.15% active; inhibition, % at 10.7 µM; Endoplasmic reticulum aminopeptidase 1 (Homo sapiens), Q9NZ08; recombinant ERAP1, Leu-AMC fluorescence, 60 min;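 active = mean replicate inhibition of at least 30%, or all replicates individually reaching that 30% level; inactive = mean below 30% and not every replicate reaching it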
PGC1a acetyl inh: inhibitors of PGC1a acetylation signal, primary screen, cell-based, U2OS, AlphaScreen, inhibitor mode | AlphaScreen anti-acetyl-lysine; with virally co-expressed GCN5 acetyltransferase | inhibition, % at 15.6 µM | 350,000 tested, 0.17% active | AID 651687, 2012;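 active = every replicate shows inhibition of at least 40%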
FGF22 binding: binders of human FGF22 protein, primary screen, FGF22 synaptogenesis inhibitor project, biophysical, thermal shift, single point; recombinant FGF22 thermal shift, SYPRO orange fluorescence; percent of sucrose octasulfate shift, DMSO zero; activity (Tm shift, normalised), % at 9.99 µM; 340,000 tested, 1.5% active;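 active = mean Tm shift, scaled 0 neutral to 100 positive control, at about 1.3% or above, every replicate too, limit read from the data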
A number is an active result; ! = a repeat was not active. In the library only some 3.5% were active in any assay of this set; here they are far more common.

Cc1cc(NC(=O)c2ccccc2F)nc2c1c(=O)oc1ccccc12 was read as rRNA inh HTS inactive, Cneo AK release inactive, Env fusion inh inactive, ERAP1 inh inactive, PGC1a acetyl inh inactive and FGF22 binding 44.
COC(=O)N(C)c1nc2ccccc2s1 was read as Cneo AK release inactive and PGC1a acetyl inh inactive.
CCCCn1c(N)c(Sc2ccc(Cl)cc2)c(=O)[nH]c1=O was read as rRNA inh HTS -20.9, Cneo AK release inactive, ERAP1 inh inactive, PGC1a acetyl inh inactive and FGF22 binding inactive.
CCOC(=O)c1csc(NC(=O)c2ccc(OCC)cc2)n1 was read as rRNA inh HTS inactive, Env fusion inh inactive, ERAP1 inh inactive, PGC1a acetyl inh inactive and FGF22 binding 43.1.
For O=C(Nc1nccs1)C1CC(=O)N(Cc2ccco2)C1 (stereo not given) the results were rRNA inh HTS inactive, Env fusion inh inactive, ERAP1 inh inactive, PGC1a acetyl inh inactive and FGF22 binding 43.
Screening O=C(CC1CC1)NC[C@H]1N[C@H](CO)[C@@H]1c1ccc(-c2ccc(F)cc2)cc1 returned rRNA inh HTS inactive and ERAP1 inh inactive.
COC(=O)c1ccc2nc(-c3cccc(Cl)c3)c(Cc3ccsc3)n2c1 was read as rRNA inh HTS inactive, Cneo AK release inactive, Env fusion inh inactive, ERAP1 inh inactive, PGC1a acetyl inh inactive and FGF22 binding inactive.
`O=C(Nc1ccccc1F)N1CCCCN2[C@@H](CO)[C@H](c3ccc(-c4cccnc4)cc3)[C@@H]2C1` gave rRNA inh HTS -19, Cneo AK release inactive, ERAP1 inh inactive, PGC1a acetyl inh inactive and FGF22 binding inactive.
For CCN1C(=O)c2cccc3cccc1c23 the results were rRNA inh HTS inactive, Cneo AK release inactive, ERAP1 inh 44, PGC1a acetyl inh inactive and FGF22 binding inactive.
For S=C(Nc1ccc(Cl)cc1Cl)Nc1ccccc1Oc1ccccc1 the results were Cneo AK release 360 and PGC1a acetyl inh inactive.
Screening Cc1ccc(O)c(N=Cc2cc(Cc3ccccc3)cc([N+](=O)[O-])c2O)c1 returned rRNA inh HTS inactive, Env fusion inh inactive, ERAP1 inh inactive, PGC1a acetyl inh inactive and FGF22 binding 43.3.
Screening O=C(COC(=O)CNC(=O)c1ccccc1F)Nc1cccnc1Cl returned rRNA inh HTS inactive, Env fusion inh inactive, ERAP1 inh inactive, PGC1a acetyl inh inactive and FGF22 binding 43.2.
Screening COc1ccc(NC(=O)c2ccc(Cl)c(S(=O)(=O)N3CCc4ccccc4C3)c2)cn1 returned rRNA inh HTS inactive, Env fusion inh 92, ERAP1 inh inactive and PGC1a acetyl inh inactive.
For COc1ccc2c(c1)[C@H]1[C@H](CO2)[C@H](c2ccccc2)[C@]2(C)C(=O)Nc3ccc(C)cc3C(=O)N12 the results were rRNA inh HTS inactive, Cneo AK release inactive, Env fusion inh inactive, ERAP1 inh inactive and FGF22 binding inactive.
For Cc1nc2nc(C)c(C)nc2nc1C the results were rRNA inh HTS inactive, Cneo AK release inactive, ERAP1 inh inactive, PGC1a acetyl inh inactive and FGF22 binding 42.9.
`Cc1ccc(S(=O)(=O)NC(C)(C)CN2CCC(Cc3ccccc3)CC2)cc1` gave rRNA inh HTS inactive, Cneo AK release inactive, Env fusion inh inactive, ERAP1 inh inactive, PGC1a acetyl inh inactive and FGF22 binding 43.7.
CC(=O)c1cccc(NC(=O)c2ccc(N(C)S(C)(=O)=O)cc2)c1 was read as Cneo AK release inactive and PGC1a acetyl inh inactive.
For Cc1n[nH]c(C)c1S(=O)(=O)N(CC(=O)NC1CCCC1)c1ccc(C(C)C)cc1 the results were rRNA inh HTS inactive, Cneo AK release inactive, Env fusion inh 86, ERAP1 inh inactive, PGC1a acetyl inh inactive and FGF22 binding inactive.
For O=C(COC(=O)c1ccc2c(c1)C(=O)N(c1cccc3ncccc13)C2=O)c1ccc(Cl)cc1 the results were rRNA inh HTS inactive, Cneo AK release inactive, Env fusion inh inactive, ERAP1 inh inactive, PGC1a acetyl inh inactive and FGF22 binding 43.6.
For Cc1ccc(S(=O)(=O)N(CC2CO2)c2ccccc2[N+](=O)[O-])cc1 (stereo not given) the results were rRNA inh HTS inactive, Env fusion inh inactive, ERAP1 inh inactive, PGC1a acetyl inh 79.1 and FGF22 binding inactive.
`COc1ccc(NS(=O)(=O)c2cc(N/C(=N\S(=O)(=O)c3ccccc3)c3ccc(F)cc3)ccc2Cl)cc1` gave Env fusion inh inactive.
Screening COc1cccc(CN(C)C(=O)c2ccc(OCC(=O)Nc3cccc(C(F)(F)F)c3)c(OC)c2)c1 returned rRNA inh HTS inactive, Cneo AK release inactive, Env fusion inh inactive, ERAP1 inh inactive and PGC1a acetyl inh inactive.
For CC(/C=N/NC(=O)CSc1nc2ccccc2n1C)=C\c1ccco1 the results were Env fusion inh inactive.
For O=c1oc2ccccc2n1CCCOc1ccccc1 the results were rRNA inh HTS inactive, Cneo AK release inactive, ERAP1 inh inactive, PGC1a acetyl inh inactive and FGF22 binding inactive.
For COC(=O)c1sccc1NC(=O)CC1C(=O)NCCN1C(=O)c1ccccc1 (stereo not given) the results were rRNA inh HTS inactive, Cneo AK release inactive, Env fusion inh inactive, ERAP1 inh inactive and FGF22 binding inactive.
Screening COc1ccccc1NS(=O)(=O)c1cccc(NC(=O)Nc2cccc(Cl)c2)c1 returned Env fusion inh 45.
`C[C@@H]1CCCCO[C@H](CN(C)Cc2ccc(C(F)(F)F)cc2)[C@@H](C)CN([C@H](C)CO)C(=O)c2cc(NC(=O)Nc3ccc(C(F)(F)F)cc3)ccc2O1` gave rRNA inh HTS inactive, Cneo AK release inactive, Env fusion inh inactive, PGC1a acetyl inh inactive and FGF22 binding inactive.
